Results as given in ChEMBL document CHEMBL1125796, “Antitumor properties of 2(1H)-pyrimidinone riboside (zebularine) and its fluorinated analogues” (1991).
Where “and” joins values, the source holds several entries; their conditions need not be identical. Identical values can stand only once.

Columns and labels:
Mus musculus [1] = assay: Antitumor activity against L1210 tumor in mice, at a dose of 500 mg/kg peroral administration in the presence of 100 mg/kg of zebularine.; format: functional
Mus musculus [2] = assay: Antitumor activity against L1210 tumor in mice, at a dose of 500 mg/kg peroral administration in the presence of 10 mg/kg of zebularine.; format: functional
Mus musculus [3] = assay: Percent increase in life span of drug-treated mice relative to tumored, vehicle treated controls at a dose of 500 mg/kg orally in the presence of 500 mg/kg of zebularine.; format: functional; settings: po
Procedure, shortened: (§1)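 CDF1 mice were implanted ip with 10^6 L1210 cells on day 0. Oral treatment was given on day 1 only, 24 h after implantation. In combinations, the deaminase inhibitor was given as two 250 mg/kg doses 30 min apart, as one dose immediately before ara-C, or as half the dose 30 min before and half immediately after ara-C. %ILS was calculated versus vehicle-treated tumored controls.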

Mus musculus [4] = assay: Percent increase in life span of drug-treated mice relative to tumored, vehicle treated controls at a dose of 500 mg/kg oral treatment; format: functional; procedure, shortened: as §1
Mus musculus [5] = assay: Percent increase in life span of drug-treated mice relative to tumored, vehicle treated controls at a dose of 100 mg/kg oral treatment; format: functional; procedure, shortened: as §1
Mus musculus [6] = assay: Antitumor activity against L1210 tumor in mice, at a dose of 500 mg/kg peroral administration.; format: functional; settings: route oral
Procedure, shortened: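 CDF1 mice received L1210 leukemia ip. Treatment was oral on day 1 only, 24 h after implantation, with ara-C at 500 mg/kg. Zebularine was given as a single dose immediately before ara-C, or as divided doses (e.g. 2 × 250 mg/kg 30 min apart, or half 30 min before and half immediately after). Read-out was % increase in life span.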

Mus musculus [7] = assay: Percent increase in life span of drug-treated mice relative to tumored, vehicle treated controls at a dose of 3.13 mg/kg ip.; format: functional
Procedure, shortened: (§2)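 Tumors implanted day 0: B16 melanoma as 0.5 mL of 1:10 brei into BDF1 mice; L1210 or P388 leukemia as 10^6 cells into CDF1 mice, ip or sc. Drug was given in physiologic saline by ip or oral route, QD 1-9. %ILS was calculated against saline-treated tumored controls, with body-weight change difference as the toxicity read-out. Six mice per dose in most experiments.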

Mus musculus [8] = assay: Percent increase in life span of drug-treated mice relative to tumored, vehicle treated controls at a dose of 6.25 mg/kg ip.; format: functional; procedure, shortened: as §2
Mus musculus [9] = assay: Antitumor activity against P388 tumor in mice, at a dose of 200 mg/kg per ip administration.; format: functional; settings: route intraperitoneal
Procedure, shortened: (§3)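 Tumors implanted ip on day 0: B16 melanoma (0.5 mL of 1:10 brei) in BDF1 mice, and L1210 or P388 leukemia (10^6 cells) in CDF1 mice. Compound was given ip in physiologic saline daily on days 1–9. Read-out was % increase in life span versus vehicle-treated tumored controls, with body-weight change difference also recorded. Six mice per dose, three in some P388 groups.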

Mus musculus [10] = assay: (§4) Antitumor activity against P388 tumor in mice, at a dose of 400 mg/kg per ip administration.; format: functional; settings: route intraperitoneal; procedure, shortened: as §3
Mus musculus [11] = assay: Antitumor activity against ara-c resistance L1210 tumor in mice, at a dose of 800 mg/kg per ip administration.; format: functional; settings: route intraperitoneal
Procedure, shortened: (§5)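 An ara-C-resistant L1210 leukemia line (10^6 cells) was implanted ip on day 0 in CDF1 mice. Compound was given ip in physiologic saline daily on days 1–9. Read-out was % increase in life span versus saline-treated tumored controls, plus body-weight change difference.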

Mus musculus [12] = assay: Antitumor activity against L1210 tumor in mice, at a dose of 1600 mg/kg per oral administration.
Mus musculus [13] = assay: Percent increase in life span of drug-treated mice relative to tumored, vehicle treated controls at a dose of 800 mg/kg ip.; format: functional; settings: 800 mg/kg; procedure, shortened: as §2
Mus musculus [14] = assay: Antitumor activity against B16 tumor in mice, at a dose of 400 mg/kg per ip administration.; format: functional; settings: route intraperitoneal; procedure, shortened: as §3
Mus musculus [15] = assay: Antitumor activity against ara-c resistance L1210 tumor in mice, at a dose of 200 mg/kg per ip administration.; format: functional; settings: route intraperitoneal; procedure, shortened: as §5
Mus musculus [16] = assay: Percent increase in life span of drug-treated mice relative to tumored, vehicle treated controls at a dose of 600 mg/kg ip.; format: functional; procedure, shortened: as §2
Mus musculus [17] = assay: Percent increase in life span of drug-treated mice relative to tumored, vehicle treated controls at a dose of 400 mg/kg ip.; format: functional; settings: 400 mg/kg; procedure, shortened: as §2
Mus musculus [18] = assay: as §4; format: functional; settings: route intraperitoneal; procedure, shortened: as §3; remark: listed apart in the source
Mus musculus [19] = assay: Percent increase in life span of drug-treated mice relative to tumored, vehicle treated controls at a dose of 200 mg/kg ip.; format: functional; procedure, shortened: as §2
Mus musculus [20] = assay: Percent increase in life span of drug-treated mice relative to tumored, vehicle treated controls at a dose of 800 mg/kg, ip administration
Mus musculus [21] = assay: Antitumor activity against B16 tumor in mice, at a dose of 800 mg/kg per ip administration.; format: functional; settings: route intraperitoneal; procedure, shortened: as §3
Mus musculus [22] = assay: Antitumor activity against B16 tumor in mice, at a dose of 200 mg/kg per ip administration.; format: functional; settings: route intraperitoneal; procedure, shortened: as §3
Mus musculus [23] = assay: Antitumor activity against L1210 tumor in mice, at a dose of 800 mg/kg per ip administration.; format: functional; settings: route intraperitoneal; procedure, shortened: as §3
Mus musculus [24] = assay: Antitumor activity against […] tumor in mice, at a dose of 400 mg/kg per ip administration.; format: functional; settings: route intraperitoneal; procedure, shortened: as §3
Mus musculus [25] = assay: Percent increase in life span of drug-treated mice relative to tumored, vehicle treated controls at a dose of 1600 mg/kg orally.; settings: oral
Mus musculus [26] = assay: Antitumor activity against ara-c resistance L1210 tumor in mice, at a dose of 400 mg/kg per ip administration.; format: functional; settings: route intraperitoneal; procedure, shortened: as §5
Mus musculus [27] = assay: Antitumor activity against L1210 tumor in mice, at a dose of 400 mg/kg per ip administration.; format: functional; settings: route intraperitoneal; procedure, shortened: as §3
Mus musculus [28] = assay: Antitumor activity against P388 tumor in mice, at a dose of 600 mg/kg per ip administration.; format: functional; settings: route intraperitoneal; procedure, shortened: as §3
Mus musculus [29] = assay: Percent increase in life span of drug-treated mice relative to tumored, vehicle treated controls at a dose of 800 mg/kg oral administration

With Nc1ccn([C@@H]2O[C@H](CO)[C@@H](O)[C@@H]2O)c(=O)n1 [CYTARABINE] the Weight change difference (Mus musculus [1]) was -1 g, the Weight change difference (Mus musculus [2]) was -2.2 g and the ILS at 500 mg/kg (Mus musculus [3]) was 74%. For the same compound, the ILS (Mus musculus [4]) was 44% and 74% and 80%, the ILS (Mus musculus [5]; 100 mg/kg) was 68% and the ILS at 100 mg/kg (Mus musculus [5]; Mus musculus, po) was 68%. The Weight change difference (Mus musculus [6]) was -0.5 g.
Compound OC[C@H]1O[C@@H](n2cnc3cncnc32)[C@H](O)[C@@H]1O [NEBULARINE] has an ILS (Mus musculus [7]; 3.13 mg/kg) of 52%, an ILS at 3.13 mg/kg (Mus musculus [7]; Mus musculus, ip) of 60% and an ILS (Mus musculus [8]; 6.25 mg/kg) of 34%. It also gave an ILS at 6.25 mg/kg (Mus musculus [8]; Mus musculus, ip) of 40%.
O=c1ncccn1[C@@H]1O[C@H](CO)[C@@H](O)[C@H]1O [ZEBULARINE] was tested, and the Weight change difference (Mus musculus [9]) was -2 g and -0.7 g, the Weight change difference (Mus musculus [10]) was -1.2 g and the Weight change difference (Mus musculus [11]) was -3.4 g. For the same compound, the Weight change difference (Mus musculus [12]) was -2.3 g, the ILS (Mus musculus [13]) was 77% [middle of 5 runs] and the Weight change difference (Mus musculus [14]) was -0.1 g and -0.2 g. The Weight change difference (Mus musculus [15]) was -1.6 g, the ILS at 600 mg/kg (Mus musculus [16]) was 45% and the ILS (Mus musculus [17]) was 66% [middle of 7 runs]. The Weight change difference (Mus musculus [18]) was -2.3 g, the ILS (Mus musculus [19]; 200 mg/kg) was 34% and 25% and 40% and the ILS at 200 mg/kg (Mus musculus [19]; Mus musculus, ip) was 36%. It also gave an ILS at 800 mg/kg (Mus musculus [20]) of 110%, a Weight change difference (Mus musculus [21]) of 0 g and a Weight change difference (Mus musculus [22]) of -0.5 g. For the same compound, the Weight change difference (Mus musculus [23]) was -2.8 g, the Weight change difference (Mus musculus [24]) was -2.1 g and the ILS at 1600 mg/kg (Mus musculus [25]) was 112%. The Weight change difference (Mus musculus [26]) was -1.8 g, the Weight change difference (Mus musculus [27]) was -0.4 g and the Weight change difference (Mus musculus [28]) was -1.3 g. It also gave an ILS at 800 mg/kg (Mus musculus [29]) of 81%.
